The record followed here is the RNAGym collection of RNA variant scans (doi:10.1126/science.aae0568).

This sample holds only a part of the variants without activity.

The chains are these.
B1: tRNA (parent)
chain: GUUCCGUUGGCGUAAUGGUAACGCGUCUCCCUCCUAAGGAGAAGACUGCGGGUUCGAGUCCCGUACGGAACG

The variants in the series derive from B1. The series is described as follows: yeast fitness relative to wild type (ratio to wild type); higher = fitter; tRNA-Arg(CCU), competitive growth, 37 C, YPD. Summed up:
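Changes in genotype frequencies gave Darwinian fitness relative to wild type. Frequencies were read by 100-nucleotide paired-end sequencing of gene amplicons before and after pooled Saccharomyces cerevisiae strains, carrying tRNA-Arg(CCU) gene variants at the native locus, were competed in YPD at 37°C for 24 hours in six replicates. A genotype was kept only with ≥ 100 starting reads, and estimates < 0.5 were set to 0.5.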
In the case of C27U C31A U64G, the yeast fitness is no more than 0.5. The value for C27U C30A C46G was 0.698; that for C27G G39A C46U was 0.74; that for C27U C31U C60G was 0.581.

With C27U A69U, the yeast fitness turned out to be 1.02. In the case of C27G C31G A36U A37U, the yeast fitness amounted to 0.615. For the variant C27U C29A C49A, the yeast fitness is no more than 0.5. C27G G51C: the yeast fitness amounted to 0.78. With C27G C31G G38C, the yeast fitness was 0.504. Regarding C27U A42U C61G, the yeast fitness was 0.545. The value for C27G C30G G56U was 0.543; that for C27G U32C C62U was 0.62.

Turning to C27U A37G G41A G50C, the yeast fitness worked out at 0.649. C27U A45U G50A A69C: the yeast fitness is no more than 0.5. Under C27G U54C A69G stands 0.625; under C27G C60A, no more than 0.5; under C27G C60U, no more than 0.5. The value for C27G G41A was 1.03; that for C27G U54C C62U was 0.552. Consider C27G C31U C49G U59A, for which the yeast fitness was no more than 0.5. The value for C27U A36C U54A C62U was no more than 0.5. C27G U35A A45U G67A: the yeast fitness amounted to 0.612. With C27G C34G A45G G51C A70G, the yeast fitness was no more than 0.5. The value for C27U A37G A70C was 0.562; that for C27G G48A U59G was no more than 0.5. Under C27G C34U G41C G51A stands no more than 0.5; under C27U C29U C62U, 0.578; under C27G G39A C66U G67A, no more than 0.5.

Take C27G G38C C62G C66U: the yeast fitness is no more than 0.5. Under C27U A45C U64G stands 0.584. Under C27G G50A C60G stands 0.778; under C27G U53C G56A C66U, no more than 0.5; under C27U C30U A70G, 0.624. The value for C27U A43C U64C was 0.732; that for C27U C31A A45U was 0.747; that for C27U C31U G52A was 0.639.

C27U A37U U47G: the yeast fitness turned out to be 0.531. Consider C27G C46U, for which the yeast fitness came to 0.972. Under C27G C46G stands 1.11; under C27G C46A, 0.933; under C27G U35A G52A A57G A69U A70U, no more than 0.5.

Consider C27G C30U G52C, for which the yeast fitness amounted to 0.507.

As to C27U A45C G67A, the yeast fitness was found to be 0.666. Under C27U A42U C62U A65C G67A stands no more than 0.5.

For the variant C27U A45C C49U G56A, the yeast fitness is no more than 0.5.

For the variant C27G C31A C33G C49U G58C A70U, the yeast fitness was no more than 0.5.

Consider C27U C31A, for which the yeast fitness stood at 0.758.

As for C27G G41A A57G, the yeast fitness was 0.746. On to C27G U32G A36C C46G, for which the yeast fitness is no more than 0.5. Under C27U C31G A69C stands 0.604; under C27G U54A, 0.544; under C27U A37U C49U, 0.549.

Take C27U A37C G56C G63C U64C: the yeast fitness was no more than 0.5. The value for C27U A40U was 0.925; that for C27U A40G was 0.834. Under C27U A42G stands 0.695. Regarding C27U C30U C34A C62A, the yeast fitness is no more than 0.5.

Take C27G C34G U54A: the yeast fitness was found to be 0.6.

With C27G C34A C61U, the yeast fitness was no more than 0.5. Under C27G G39A stands 0.615. The value for C27U A36U A69C A70U was no more than 0.5; that for C27G G52A G63A was 0.533; that for C27U A37U A65U was 0.591. Under C27U C29U A57C stands no more than 0.5; under C27U A40G C62G G68A, no more than 0.5.

With C27U A65U, the yeast fitness is 0.99. Under C27U A37C G51C G67U stands 0.543. The value for C27G C30G C49U C62U G67A was no more than 0.5. As to C27G G38A G48C, the yeast fitness was 0.538. The value for C27U A40C C46U was 0.661; that for C27G U64A was 0.665; that for C27G G38C was 0.5. Under C27G G48C C49G stands 0.503; under C27G C30U A65U A70U, 0.594; under C27G C30U U32C G51C, 0.603. As to C27G U28A C30G C31U G68C A70C, the yeast fitness was no more than 0.5. The value for C27G C34G C46U C49U was no more than 0.5; that for C27U C30G A45C C60U C62G was 0.818.

Regarding C27U A40G G44A, the yeast fitness worked out at 0.513. The value for C27G G44C A45G U64A was no more than 0.5; that for C27G G39A C66G was 0.655; that for C27G C31U A57G was 0.562.

In the case of C27G C30U G39C A40U G44C U47A G48A, the yeast fitness is no more than 0.5.

As for C27G U59G, the yeast fitness was found to be 0.641. The value for C27U C29A G38C A57G C61U was no more than 0.5. As for C27G G63A, the yeast fitness was 0.665. The value for C27G G63C was 0.582; that for C27U A36G G56C was no more than 0.5; that for C27G C60U C61G was 0.681. Take C27G C30G C49U C61A: the yeast fitness is no more than 0.5. As to C27G C30G G56U G63A, the yeast fitness was no more than 0.5. The value for C27G C31G G63U was no more than 0.5; that for C27G G68C was 0.65; that for C27G U28A A43U was 0.582. The value for C27U C30G C33G C34G A40U G52C G56C was no more than 0.5. As for C27G U28A G52A C55U, the yeast fitness was no more than 0.5. The value for C27G G38C U64A was no more than 0.5; that for C27U A37C C60G A65G was no more than 0.5; that for C27G C31A A69U was 0.589.

Take C27U A40U U54C: the yeast fitness was no more than 0.5. For the variant C27U A40C G58A, the yeast fitness is 0.626. Under C27G U47C G50A A57G C60G stands 0.636; under C27G C30U C66U, no more than 0.5; under C27G C60G A65U, 0.641. For C27G G38C C49G A70G, the yeast fitness is no more than 0.5. The value for C27G C30U C31A C33G C49U G58C was no more than 0.5. The value for C27G C55A G58A was no more than 0.5; that for C27U A36C A57G was no more than 0.5.

Consider C27G G41A C55U, for which the yeast fitness was 0.618. The value for C27U A37C A40U A43U C66U was 0.583; that for C27U A45U was 1.02.

Regarding C27U A45C, the yeast fitness was found to be 0.947. Regarding C27G C31U C34G A37G G44A, the yeast fitness is no more than 0.5.

Consider C27G G41A G67U, for which the yeast fitness came out at 0.709. The value for C27G G41A G67A was 0.789; that for C27U A36C A69U was 0.646; that for C27G U28A C34U was no more than 0.5.

Turning to C27G U35A, the yeast fitness is 0.636. The value for C27G C30U C46A was 0.655. Under C27U C30U C46U U54G stands no more than 0.5; under C27G C49U C55G, no more than 0.5.

With C27U A36G A42C C49U, the yeast fitness is 0.574. The value for C27G C49U G63C was no more than 0.5; that for C27U A45C G48A A57U G68C was 0.562; that for C27U A65G G68A was 0.563.

For the variant C27U A42G G67A, the yeast fitness turned out to be 0.589. Under C27G C31U C34G A37G A65C stands no more than 0.5; under C27G U53G, no more than 0.5.

Consider C27U A45C G63A, for which the yeast fitness came to 0.68.

Consider C27U C31A U35G C55G, for which the yeast fitness is no more than 0.5. The value for C27G U28C was 0.609. Under C27G U28G stands 0.522; under C27G U28G C66G G67C, no more than 0.5; under C27U A43C C49U, 0.757. Under C27G C31G C61A stands 0.693; under C27U C30A A69U, 0.585; under C27G C33U A45U G63A, no more than 0.5. Take C27U C30U C46G: the yeast fitness came to 0.558. Regarding C27G G50C, the yeast fitness was no more than 0.5. The value for C27G C31G C46A was 0.932; that for C27U A65U A70C was 0.607.

Turning to C27G C31G C49A U53C, the yeast fitness was no more than 0.5. Under C27U A43C A69C stands 0.754; under C27G C33G G41A, no more than 0.5. With C27G C33G G44A, the yeast fitness is 0.669. The value for C27G C60U G67C was no more than 0.5; that for C27G G41A G68C was 0.71. C27G C31G C33U: the yeast fitness was no more than 0.5. Under C27G C34U C49U C66G stands no more than 0.5; under C27U C30U A42C G58C, no more than 0.5; under C27G G38A A70U, no more than 0.5. The value for C27U A40G G44A C55U A69U was no more than 0.5. The value for C27U A43U C55G was 0.544; that for C27U C31U G48A was 1; that for C27G C33G A57C was no more than 0.5. In the case of C27G C31A A37C, the yeast fitness was no more than 0.5.

Turning to C27G G41A U64A, the yeast fitness is 0.681. Under C27G U47A stands 0.702. For C27G G50A G56C, the yeast fitness is no more than 0.5. Under C27U C30U C34G A37C C61A stands no more than 0.5; under C27U C30A A42U A57U G63A A65C, 0.597. Under C27G C31A A70U stands no more than 0.5. The value for C27G G67U was 0.632. On to C27U, for which the yeast fitness was found to be 0.995. Under C27G G41A C49G G56C stands no more than 0.5.

For the variant C27U A37G G38C A43C C62G, the yeast fitness was found to be 0.508. The value for C27G U32G A40U A42U C55G was no more than 0.5.
